From ChEMBL document CHEMBL4428054, “Synthesis of Fluorescent Binaphthyl Amines That Bind c-MYC G-Quadruplex DNA and Repress c-MYC Expression” (J Med Chem, 2016)
Active and inactive are the calls of the source. The rule behind the calls is not given here.

Columns and labels:
[1] = system: Quadruplex DNA; assay: Stabilization of 5'-FAM and 3'-TAMRA-labeled c-KIT1 G-quadruplex (unknown origin) assessed as change in melting temperature at 1 uM by FRET assay; type: nucleic-acid assay; settings: unidentified
In short: (§1)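 FRET melting of dual-labelled (5′-FAM/3′-TAMRA) promoter quadruplexes or duplex in 60 mM potassium cacodylate buffer, pH 7.4. ΔTm is taken against ligand-free Tm. The ligand was tested across a concentration series. Maximum measurable Tm is 93 °C.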

[2] = system: Quadruplex DNA; assay: Stabilization of 5'-FAM and 3'-TAMRA-labeled c-MYC G-quadruplex (unknown origin) assessed as change in melting temperature at 1 uM by FRET assay; type: nucleic-acid assay; settings: unidentified; in short: as §1
[3] = system: Quadruplex DNA; assay: Stabilization of 5'-FAM and 3'-TAMRA-labeled k-RAS G-quadruplex (unknown origin) assessed as change in melting temperature at 1 uM by FRET assay; type: nucleic-acid assay; settings: unidentified; in short: as §1
[4] = system: Quadruplex DNA; assay: Stabilization of 5'-FAM and 3'-TAMRA-labeled c-KIT2 G-quadruplex (unknown origin) assessed as change in melting temperature at 1 uM by FRET assay; type: nucleic-acid assay; settings: unidentified; in short: as §1
[5] = system: dsDNA; assay: Stabilization of 5'-FAM and 3'-TAMRA-labeled dsDNA (unknown origin) assessed as change in melting temperature at 1 uM by FRET assay; type: nucleic-acid assay; in short: as §1
[6] = Drug localization in cytoplasm of human HeLa cells at 5 uM incubated for 2 hrs by fluorescence microscopy; type: ADME, subcellular
In short: (§2)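 Intrinsic ligand fluorescence imaged by fluorescence microscopy in HeLa cells after 2 h at 5.0 μM. Merged images were used to assign nuclear versus cytoplasmic localisation.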

[7] = system: HeLa; assay: Induction of apoptosis in human HeLa cells assessed as early apoptotic cells level at 5 uM incubated for 24 hrs by Annexin V-FITC staining based flow cytometry (reference value: 1.1%); type: functional
[8] = system: C2C12; assay: Cytotoxicity against mouse C2C12 cells incubated for 24 hrs by MTT assay; type: cell-based; settings: C2C12, 24 h
In short: (§3)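 MTT growth-inhibition assay in HeLa, A549 and mouse C2C12 cells. Cells given 0.1% DMSO served as control. IC50 values were reported.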

[9] = system: Quadruplex DNA; assay: Binding affinity to pre-annealed c-MYC G-quadruplex (unknown origin) assessed as increase in fluorescence intensity at 1 uM in 100 mM KCl, 10 mM Tris.HCl at pH 7.4 by fluorescence spectroscopy relative to untreated control; type: nucleic-acid assay; settings: unidentified
In short: (§4)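 Fluorescence titration in 100 mM KCl, 10 mM Tris·HCl, pH 7.4. Excitation was 350 nm and emission was read at the 430 nm maximum. Ligand (1 μM for c-MYC) was titrated with increasing quadruplex or ds DNA, up to 20 equiv. Change in intensity was scored, and Kd was derived from the titration curves.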

[10] = Selectivity for 5'-FAM and 3'-TAMRA-labeled c-MYC G-qudaruplex (unknown origin) over 5'-FAM and 3'-TAMRA-labeled c-KIT1 G-qudaruplex (unknown origin)
[11] = target: Quadruplex DNA; assay: Binding affinity to pre-annealed c-KIT1 G-quadruplex (unknown origin) in 100 mM KCl, 10 mM Tris.HCl at pH 7.4 by fluorescence spectroscopy relative to untreated control; type: nucleic-acid assay, unidentified; in short: as §4
[12] = system: unidentified; assay: Selectivity for 5'-FAM and 3'-TAMRA-labeled c-MYC G-quadruplex (unknown origin) over 5'-FAM and 3'-TAMRA-labeled k-RAS G-quadruplex (unknown origin)
[13] = system: HeLa; assay: Cell cycle arrest in human HeLa cells assessed as accumulation at subG1 phase at 5 uM incubated for 24 hrs by propidium iodide staining based flow cytometry (reference value: 2.2%); type: functional
[14] = system: unidentified; assay: Selectivity for 5'-FAM and 3'-TAMRA-labeled c-MYC G-quadruplex (unknown origin) over 5'-FAM and 3'-TAMRA-labeled c-KIT2 G-quadruplex (unknown origin)
[15] = system: dsDNA; assay: Stabilization of 5'-FAM and 3'-TAMRA-labeled dsDNA (unknown origin) assessed as change in melting temperature at 5 uM by FRET assay; type: nucleic-acid assay; in short: as §1
[16] = system: HeLa; assay: Induction of apoptosis in human HeLa cells assessed as necrotic cells level at 5 uM incubated for 24 hrs by Annexin V-FITC staining based flow cytometry (reference value: 0.1%); type: functional
[17] = system: HeLa; assay: Cytotoxicity against human HeLa cells incubated for 24 hrs by MTT assay; type: functional, cell-based; in short: as §3
[18] = system: HeLa; assay: Cell cycle arrest in human HeLa cells assessed as accumulation at G0/G1 phase at 5 uM incubated for 24 hrs by propidium iodide staining based flow cytometry (reference value: 61.5%); type: functional
[19] = system: Quadruplex DNA; assay: Stabilization of 5'-FAM and 3'-TAMRA-labeled c-MYC G-quadruplex (unknown origin) assessed as change in melting temperature at 1 uM in presence of 100 nM to 10 uM dsDNA by FRET assay; type: nucleic-acid assay; settings: unidentified
[20] = system: dsDNA; assay: Binding affinity to 20 equivalents of dsDNA (unknown origin) in 100 mM KCl, 10 mM Tris.HCl at pH 7.4 by fluorescence spectroscopy relative to untreated control; type: nucleic-acid assay; in short: as §4
[21] = system: A549; assay: Cytotoxicity against human A549 cells incubated for 24 hrs by MTT assay; type: functional, cell-based; settings: A549, 24 h; in short: as §3
[22] = target: Quadruplex DNA; assay: Binding affinity to pre-annealed c-KIT2 G-quadruplex (unknown origin) in 100 mM KCl, 10 mM Tris.HCl at pH 7.4 by fluorescence spectroscopy relative to untreated control; type: nucleic-acid assay, unidentified; in short: as §4
[23] = Drug localization in nucleus of human HeLa cells at 5 uM incubated for 2 hrs by fluorescence microscopy; type: ADME, subcellular; in short: as §2
[24] = system: Quadruplex DNA; assay: Stabilization of 5'-FAM and 3'-TAMRA-labeled c-KIT1 G-quadruplex (unknown origin) assessed as change in melting temperature at 1 uM in presence of 100 nM to 10 uM dsDNA by FRET assay; type: nucleic-acid assay; settings: unidentified
[25] = system: HeLa; assay: Cell cycle arrest in human HeLa cells assessed as accumulation at G2/M phase at 5 uM incubated for 24 hrs by propidium iodide staining based flow cytometry (reference value: 25.5%); type: functional
[26] = system: HeLa; assay: Effect on GAPDH protein expression in human HeLa cells at 1 to 5 uM incubated for 24 hrs by Western blot method; type: ADME, cell-based
In short: (§5)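 Western blot of HeLa lysates after 24 h at 1, 2.5 or 5 μM, with DMSO control. c-MYC was probed, GAPDH served as loading control, and bands were quantified by densitometry.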

[27] = system: Quadruplex DNA; assay: Binding affinity to c-MYC G-quadruplex (unknown origin) by 1H-NMR spectroscopy; type: nucleic-acid assay; settings: unidentified
In short: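 1D 1H NMR of c-MYC quadruplex DNA at different ligand:DNA ratios, monitoring imino and aromatic regions against partial signal assignments. Chemical shift perturbation or line broadening was noted separately at ratios below 1 and at ratios of 1 or above.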

[28] = system: HeLa; assay: Effect on GAPDH mRNA expression in human HeLa cells at 1 to 5 uM incubated for 24 hrs by RT-PCR method; type: ADME, cell-based
[29] = system: Quadruplex DNA; assay: Stabilization of 5'-FAM and 3'-TAMRA-labeled c-KIT2 G-quadruplex (unknown origin) assessed as change in melting temperature at 1 uM in presence of 100 nM to 10 uM dsDNA by FRET assay; type: nucleic-acid assay; settings: unidentified
[30] = target: Quadruplex DNA; assay: Binding affinity to pre-annealed c-MYC G-quadruplex (unknown origin) in 100 mM KCl, 10 mM Tris.HCl at pH 7.4 by fluorescence spectroscopy relative to untreated control; type: nucleic-acid assay, unidentified; in short: as §4
[31] = system: Quadruplex DNA; assay: Effect on parallel topology of c-MYC G-quadruplex (unknown origin) at 0 to 5 equivalent by CD spectroscopy; type: nucleic-acid assay; settings: unidentified
[32] = system: HeLa; assay: Cell cycle arrest in human HeLa cells assessed as accumulation at S phase at 5 uM incubated for 24 hrs by propidium iodide staining based flow cytometry (reference value: 10.8%); type: functional
[33] = system: Quadruplex DNA; assay: Stabilization of 5'-FAM and 3'-TAMRA-labeled k-RAS G-quadruplex (unknown origin) assessed as change in melting temperature at 1 uM in presence of 100 nM to 10 uM dsDNA by FRET assay; type: nucleic-acid assay; settings: unidentified
[34] = system: Quadruplex DNA; assay: Stabilization of c-MYC G-quadruplex in human HeLa cells assessed as reduction in c-MYC mRNA level at 5 uM incubated for 24 hrs by RT-PCR method; type: cell-based; set-up: scale not given: the % may be the effect or the level left
In short: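 qRT-PCR on HeLa cells treated 24 h at 1.0, 2.5 or 5.0 μM. c-MYC mRNA was normalised to GAPDH and compared with 0.1% DMSO-treated control.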

[35] = system: HeLa; assay: Induction of apoptosis in human HeLa cells assessed as late apoptotic cells level at 5 uM incubated for 24 hrs by Annexin V-FITC staining based flow cytometry (reference value: 0.8%); type: functional
[36] = system: HeLa; assay: Induction of apoptosis in human HeLa cells assessed as viable cell level at 5 uM incubated for 24 hrs by Annexin V-FITC staining based flow cytometry; type: functional
[37] = system: Quadruplex DNA; assay: Stabilization of c-MYC G-quadruplex in human HeLa cells assessed as reduction in c-MYC mRNA level at 5 uM incubated for 24 hrs by Western blot method; type: cell-based; set-up: scale not given: the % may be the effect or the level left; settings: in the assay text read “c-MYC protein level” for “c-MYC mRNA level”; in short: as §5
[38] = target: Quadruplex DNA; assay: Binding affinity to pre-annealed c-MYC G-quadruplex (unknown origin) in 10 mM Tris.HCl buffer containing 100 mM KCl at pH 7.4 by UV/Visible spectroscopy; type: nucleic-acid assay, unidentified
In short: (§6)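 UV–vis titration of 20 μM ligand with preannealed c-MYC quadruplex (0–1.4 equiv) in 100 mM KCl, 10 mM Tris·HCl, pH 7.4. Hypochromicity was followed at the 362 nm ligand band, because the 298 nm band overlaps DNA absorbance. Kd was fitted with the Hill 1 equation.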

[39] = system: dsDNA; assay: Binding affinity to dsDNA (unknown origin) in 10 mM Tris.HCl buffer containing 100 mM KCl at pH 7.4 by UV/Visible spectroscopy; type: nucleic-acid assay
[40] = system: Quadruplex DNA; assay: Binding affinity to pre-annealed c-MYC G-quadruplex (unknown origin) assessed as hypochromacity at 20 uM in 10 mM Tris.HCl buffer containing 100 mM KCl at pH 7.4 by UV/Visible spectroscopy; type: nucleic-acid assay; settings: unidentified; in short: as §6
[41] = target: Quadruplex DNA; assay: Binding affinity to pre-annealed k-RAS G-quadruplex (unknown origin) in 100 mM KCl, 10 mM Tris.HCl at pH 7.4 by fluorescence spectroscopy relative to untreated control; type: nucleic-acid assay, unidentified; in short: as §4

Compound: O=C(O)c1ccc(Nc2ccc(-c3ccc(Nc4ccc(C(=O)O)cc4)c4ccccc34)c3ccccc23)cc1
- ΔTm [1]: 2.5 °C
- ΔTm [2]: 4.5 °C
- ΔTm [3]: 3.8 °C
- ΔTm [4]: 2.8 °C
- ΔTm [5]: 0.5 °C

Compound: CN(C)CCCn1cc(CNC(=O)c2ccc(Nc3ccc(-c4ccc(Nc5ccc(C(=O)NCc6cn(CCCN(C)C)nn6)cc5)c5ccccc45)c4ccccc34)cc2)nn1
- Drug uptake [6]: Active
- Activity [7]: 55.9%
- IC50 [8]: ≥ 40 µM
- fold change (FC) [9]: 3.5
- Selectivity ratio [10]: 3 to 5
- Kd [11]: 10.2 µM
- Selectivity ratio [12]: 3 to 5
- Activity [13]: 32.2%
- Selectivity ratio [14]: 3 to 5
- Activity [15]: inactive
- ΔTm [1]: 11 °C
- Activity [16]: 0.6%
- IC50 [17]: 5.53 µM
- Activity [18]: 33.7%
- Activity [19]: Active
- Activity [20]: inactive
- IC50 [21]: ≥ 40 µM
- Kd [22]: 11.1 µM
- Drug uptake [23]: Active
- Activity [24]: Active
- Activity [25]: 29.9%
- Activity [26]: Non-Toxic
- Activity [27]: Active
- ΔTm [2]: 23 °C
- Activity [28]: Non-Toxic
- Activity [29]: Active
- Kd [30]: 4.2 µM
- Activity [31]: inactive
- Activity [32]: 4.2%
- Activity [33]: Active
- Activity [34]: 58%
- Activity [35]: 12%
- ΔTm [3]: 22 °C
- ΔTm [4]: 15 °C
- Activity [36]: Active
- Activity [37]: 68%
- Kd [38]: 4.4 µM
- ΔTm [5]: 2 °C
- Activity [39]: inactive
- Activity [40]: 37%
- Kd [41]: 11.4 to 13.8 µM
